Data set [1] concerns the target EF-G GTPase (70S ribosomes) (Escherichia coli, UniProt P0A7J7). In words: EF-G GTPase Pi release assay with MDCC-labeled PBP. The format is biochemical.
The target in data set [2] is IF2 (70S initiation complex formation) (Escherichia coli, UniProt P0A7J7). In words: IF2^Cy3 fluorescence change assay. The format is biochemical. The following applies: ThS, NoS at 1.5 µM (Figure 2A); precursors in dose response screen.
In data set [3] the test system is Escherichia coli in vitro coupled transcription-translation (GFP synthesis). Briefly: In vitro coupled transcription-translation. The following applies: 5 µM ThS, 5 µM NoS, 25 µM GE2270T (Figure 4). The format is biochemical. Put shortly: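 E. coli lysate-based coupled transcription-translation system expressing GFP, ribosomes ~2 µM, run with or without test compound. After reaction, samples are moved to microtiter plates. GFP fluorescence is imaged on a laser scanner with blue-laser excitation and quantified from the images, with inhibition taken against the no-antibiotic reaction.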

Data set [4] deals with EF-G GTPase (E. coli 70S ribosomes) (Escherichia coli, UniProt P0A7J7). The data set is classed as biochemical. The following applies: compound 1 µM; 30 nM 70S ribosomes, 20 µM GTP, 60 nM protein.
The conditions of data set [5]: background statement, no reference given; cited from earlier work.

Chain of EF-G GTPase (70S ribosomes) (P0A7J7 2-142): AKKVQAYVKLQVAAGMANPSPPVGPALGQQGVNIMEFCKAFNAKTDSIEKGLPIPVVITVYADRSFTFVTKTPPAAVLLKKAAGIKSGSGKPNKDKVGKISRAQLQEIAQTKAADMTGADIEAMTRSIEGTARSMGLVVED
Chain of IF2 (70S initiation complex formation) (P0A7J7 2-142, one chain of several): as the sequence (P0A7J7 2-142) above
Chain of EF-G GTPase (E. coli 70S ribosomes) (P0A7J7 2-142): as above

`C/C=C(\NC(=O)c1csc(-c2csc(-c3ccc4c(n3)-c3csc(n3)[C@H]([C@@H](C)O)NC(=O)c3csc(n3)[C@H](C(C)C)NC(=O)c3csc(n3)/C(=C/C)NC(=O)[C@H]([C@@H](C)O)NC(=O)c3csc-4n3)n2)n1)C(=O)NC[C@@H](C)O` [MiC, micrococcin]: in data set [1], the EC50 worked out at 110 nM.
As to `C=C(NC(=O)c1csc(-c2nc3c(cc2O)-c2nc(cs2)C(=O)N[C@@H]([C@@H](C)O)C(=O)N/C(=C\C)c2nc(cs2)C(=O)N[C@H]2C[C@H](O)C(=O)OCc4cccc5[nH]c(c(C)c45)C(=O)SC[C@H](NC(=O)c4csc2n4)c2nc-3cs2)n1)C(N)=O` [NoS, nosiheptide], the “inhibition of the IF2^Cy3 fluorescence increase on 70SIC formation (in words)” value in data set [2] is reported as “inhibited”. In addition, the “inhibition of GFP synthesis in the in vitro TT assay” value (shortened to “inhibition of GFP synthesis”) in data set [3] is “potent inhibitors”. The same compound came in with an EC50 in data set [1] of 40 nM.
`C=C(NC(=O)C(=C)NC(=O)c1csc(C2=N[C@@H]3c4csc(n4)[C@H]4NC(=O)c5csc(n5)[C@H]([C@](C)(O)[C@@H](C)O)NC(=O)[C@H]5CSC(=N5)/C(=C/C)NC(=O)[C@H]([C@@H](C)O)NC(=O)c5csc(n5)[C@]3(CC2)NC(=O)[C@H](C)NC(=O)C(=C)NC(=O)[C@H](C)NC(=O)[C@H]([C@@H](C)CC)N[C@@H]2C=Cc3c([C@H](C)O)cc(nc3[C@H]2O)C(=O)O[C@@H]4C)n1)C(N)=O` [ThS, thiostrepton]: in data set [2], the “inhibition of the IF2^Cy3 fluorescence increase on 70SIC formation (in words)” value is given as “inhibited”. In addition, the “inhibition of GFP synthesis” value in data set [3] is reported as “potent inhibitors”. In data set [4], the “inhibition of EF-G GTPase activity (Malachite Green)” value is “almost completely abolished”. Further, the bioavailability result in data set [5] is “poor”.
Consider GE2270T, for which the “inhibition of GFP synthesis” value in data set [3] is reported as “potent inhibitors”.

One may read the EC50 as the midpoint of the concentration-response curve.

These data come from PMC3117328 (Chemistry & biology, 2009).
